Test results: PMC3304489 (Biochemical Journal, 2012)

Test system: MALT1
Assay: Effect of buffer additives on MALT1 activity
Assay type: biochemical, human
Details: 50 mM Hepes, 100 mM NaCl, 0.9 M sodium citrate, pH 7.5, supplemented with additive (Figure 2C and results not shown)
Outline: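 Recombinant human MALT1, expressed in E. coli and Ni-NTA purified, used as full-length (150 nM) and as His-tagged catalytic domain (residues 329–566, 4 μM). Each was assayed in 50 mM Hepes, 100 mM NaCl, 0.9 M sodium citrate (pH 7.5) with the indicated additives. Experiments were repeated three times, and mean ± S.E.M. is reported.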

With `c1cnc2c(c1)ccc1cccnc12` [1,10-phenanthroline] the “effect of buffer additive on the activity of MALT1 (in words)” value (from here on “effect of buffer additive”) was “no substantial effect”.
For `O[C@@H](CS)[C@@H](O)CS` (racemic) [DTT, dithiothreitol], the “effect of buffer additive” value was “activity was enhanced”.
For `[Ca+2].[Cl-].[Cl-]` [CaCl2], the “effect of buffer additive” value was “no substantial effect”.
`O=C(O)CN(CCN(CC(=O)O)CC(=O)O)CC(=O)O` [EDTA] was tested, and the “effect of buffer additive” value was “no substantial effect”.
